# Rows were chosen to be rich in hits. Some 1.9% of all compounds tested hit in one or more screens of this group.
# ARFGAP1 inh: rat ARFGAP1 inhibition; actives 0.26% (n = 360,000); Q62848; Arfgap1-stimulated ARF1 GTP hydrolysis, GDP FP detection; inhibition, % at 16.5 µM;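 active = inhibition above a per-plate limit, mean inhibition of low control wells plus 3 SD, cut at about 25% in these data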;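 note: 0% = DMSO wells with enzyme and 100% = wells lacking Arfgap1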
#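 material = rat Arfgap1 catalytic domain, aa 1-136 | also added = human ARF1(Δ1-17)-GTP substrate | compound dosing = one concentration, 16.5 µM, DMSO 1.26% | times = GTP hydrolysis reaction 2 h at 25 °C | measured by = FP, GDP Alexa 633 tracer displaced from anti-GDP antibody, 620/688 nm | evaluation = percent inhibition of Arfgap1-stimulated GTP hydrolysis | replication = single well per compound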
# ASAP1 GAP inh: blocks human ASAP1-stimulated Arf1 GTP hydrolysis. GDP FP detection. inhibition, % at 16.5 µM. actives 0.19% (n = 360,000); in the data active = inhibition above about 25%;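 note: 0% = vehicle with enzyme and substrate and 100% = no enzyme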
# PLCb3 inh: inhibitors of human phospholipase C beta3; actives 0.18% (n = 370,000); AID 720704; inhibition, % at 12.2 µM; Q01970; Purified PLC-beta3, fluorogenic substrate, fluorescence; in the data active = inhibition above about 11%;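 note: 0% = median of compound wells on plate and 100% = full blocker control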
# Target sequence (Q01970 whole entry, looked up): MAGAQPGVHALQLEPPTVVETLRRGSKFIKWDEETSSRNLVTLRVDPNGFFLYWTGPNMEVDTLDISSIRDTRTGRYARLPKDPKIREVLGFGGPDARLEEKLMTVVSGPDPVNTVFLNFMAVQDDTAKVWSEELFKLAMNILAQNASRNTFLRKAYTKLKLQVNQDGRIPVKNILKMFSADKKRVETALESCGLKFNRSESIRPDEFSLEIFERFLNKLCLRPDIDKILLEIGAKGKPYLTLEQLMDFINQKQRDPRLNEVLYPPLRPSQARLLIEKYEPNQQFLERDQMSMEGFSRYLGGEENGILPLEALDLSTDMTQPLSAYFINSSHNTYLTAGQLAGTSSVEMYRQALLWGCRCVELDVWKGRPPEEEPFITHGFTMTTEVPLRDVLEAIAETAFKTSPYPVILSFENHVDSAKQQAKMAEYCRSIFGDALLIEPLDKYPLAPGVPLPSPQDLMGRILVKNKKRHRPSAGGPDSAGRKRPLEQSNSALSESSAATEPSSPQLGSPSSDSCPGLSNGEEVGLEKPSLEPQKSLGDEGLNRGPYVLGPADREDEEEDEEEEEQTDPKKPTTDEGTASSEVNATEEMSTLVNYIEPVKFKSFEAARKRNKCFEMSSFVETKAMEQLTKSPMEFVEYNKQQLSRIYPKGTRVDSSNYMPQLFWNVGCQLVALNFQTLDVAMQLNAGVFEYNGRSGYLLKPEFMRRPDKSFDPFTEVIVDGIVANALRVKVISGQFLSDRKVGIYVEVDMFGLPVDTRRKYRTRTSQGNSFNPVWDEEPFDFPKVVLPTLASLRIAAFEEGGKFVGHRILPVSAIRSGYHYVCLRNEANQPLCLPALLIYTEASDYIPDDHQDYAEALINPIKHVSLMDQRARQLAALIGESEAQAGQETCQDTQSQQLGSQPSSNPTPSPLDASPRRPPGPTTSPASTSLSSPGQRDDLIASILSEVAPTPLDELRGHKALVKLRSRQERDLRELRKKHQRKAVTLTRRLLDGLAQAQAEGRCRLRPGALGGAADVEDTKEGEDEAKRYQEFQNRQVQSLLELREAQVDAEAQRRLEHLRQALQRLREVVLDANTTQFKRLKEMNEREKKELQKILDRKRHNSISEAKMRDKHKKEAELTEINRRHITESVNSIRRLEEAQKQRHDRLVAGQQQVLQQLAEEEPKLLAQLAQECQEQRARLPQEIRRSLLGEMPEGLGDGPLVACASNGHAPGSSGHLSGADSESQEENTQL
# sPLA2-III inh: Blocks human group III sPLA2 activity; Q9NZ20; actives 0.56% (n = 370,000); inhibition, % at 12.2 µM; QFRET BODIPY PC-A2 liposome hydrolysis, fluorescence;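 active = inhibition above mean plus 3 SD of compounds lying within the high and low control bounds, cut at about 19% in these data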;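 note: 0% = median of test compound wells and 100% = no enzyme DMSO wells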
# PLC-gamma1 inh: PLC-gamma1 (human) inhibition, primary screen; inhibition, % at 12.2 µM; purified PLC-gamma1, fluorogenic substrate, fluorescence; actives 0.84% (n = 370,000); AID 720700; P19174; in the data active = inhibition above about 9.5%
# hGIII sPLA2 conf: human GIII-sPLA2 inhibition, confirmation; recombinant hGIII-sPLA2, BODIPY PC-A2 QFRET fluorescence; AID 743280; inhibition, % at 12.2 µM; actives 34% (n = 2,000); shares compounds with sPLA2-III inh;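 active = mean inhibition across triplicates above the hit cutoff set in the earlier primary screen, cut at about 19% in these data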;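 note: 0% = enzyme with DMSO and 100% = DMSO wells lacking enzyme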
# BODIPY interf: counter-screen for HGIII-sPLA2 inhibitors: 535nm fluorescence interference. inhibition, % at 12.2 µM. AID 743282. shares compounds with sPLA2-III inh. actives 8.5% (n = 2,000). BODIPY FL product fluorescence interference, QFRET;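 active = average inhibition above the solvent-only control mean plus 3 SD, cut at about 6% in these data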;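 note: 0% = DMSO with substrate plus product and 100% = DMSO with substrate alone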
# BODIPY interf DR: interferes with 535nm fluorescence in dose response counter-screen; shares compounds with sPLA2-III inh; BODIPY FL product fluorescence interference, cell-free; IC50, µM; 240 tested, under 10 active;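 active = IC50 at or below 10 µM; inactive = IC50 above 10 µM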
# * hit, by the source's call; . = not tested or not shown.
SMILES,ARFGAP1 inh,ASAP1 GAP inh,PLCb3 inh,sPLA2-III inh,PLC-gamma1 inh,hGIII sPLA2 conf,BODIPY interf,others
COc1ccc(-n2c(SCC(=O)NCCCSC)nnc2-c2ccncc2)cc1,.,.,2,6,5,.,.,
CCCCNC(=O)CCn1c(=O)c2ccccc2n(CC(=O)NCCc2ccc(OC)c(OC)c2)c1=O,11,-2,-6,21*,7,-7,-15,
C=CCn1c(COc2ccc(C)cc2)nnc1SCc1ccc([N+](=O)[O-])cc1,.,.,-1,-13,-1,.,.,
Nn1cnnc1N/N=C/c1ccccc1C(F)(F)F,-5,4,-1,-2,7,.,.,
Cc1cc(C(=O)COc2ccc3ccc(=O)oc3c2)c(C)n1Cc1cccs1,18,11,-199,21*,-171,1,-15,
COc1ccc(S[C@]2(C(=O)N3CCCC3)CC(=O)N(C(=O)c3ccccc3)[C@@H]2c2ccc(OC)cc2)cc1,.,.,3,5,9,.,.,
CNC(=S)NNC(=O)c1c(C)nc2cc(C)ccn12,6,3,-31,19*,-26,4,-7,
NC(=O)C1(Nc2ccc(-c3ccc(Br)cc3)cc2)CCCC1,-5,0,-5,20*,-2,12,3,
CCCCN(C)S(=O)(=O)c1c(C)[nH]c(=O)[nH]c1=O,-1,-6,0,19*,-2,2,-4,
COc1cccc(-n2sc3c(c2=S)-c2cc(OC)ccc2NC3(C)C)c1,-4,3,8,27*,3,17,0,
CC1(C)Cc2nc3sc(C(=O)NCCCO)c(N)c3cc2CO1,2,-3,-171,21*,-116,-1,-4,
O=C(CNC(=O)c1ccc(Cl)cc1)NCCCn1ccnc1,4,5,1,-4,2,.,.,
O=C(OCc1cn(Cc2ccc(F)cc2)nn1)N1CCOCC1,.,.,3,3,2,.,.,
Cc1cc(Br)c2nc(-c3ccc(F)cc3)c(Cc3cccc(Cl)c3)n2c1,12,1,-5,-4,-5,.,.,
NC(=O)C1CCN(c2nc(-c3ccc4c(c3)OCCCO4)cs2)CC1,.,.,2,1,1,.,.,
O=[N+]([O-])c1cccc(C(=Nc2cccc(Cl)c2)NO)c1,-5,-2,0,-13,-3,.,.,
CCCN1C[C@@H](C)[C@@H](OC)CN(C)C(=O)c2ccc(NC(=O)c3cccc(F)c3)cc2OC[C@H]1C,4,3,0,20*,1,4,-11,
Cc1nc(Oc2ccccc2)c2ccccc2n1,11,0,1,10,5,.,.,
COc1ccc2c(c1)c[n+](C)c1c3cc(OC)c(OC)cc3ccc21,-4,-14,-26,27*,-20,36*,-26,BODIPY interf DR=>122
Cc1cccc(-c2cccc3c4c([nH]c23)[C@@H]2C[C@H](N(C)C(=O)NC3CCCCC3)[C@H]([C@H](C)O)CN2CC4)c1,.,.,-146,7,-105,.,.,
CS(=O)(=O)N(CC(=O)NCCSc1ccccn1)c1ccc(F)cc1,-10,11,1,1,3,.,.,
COc1ccc(-c2n[nH]c(=S)nc2-c2ccc(OC)cc2)cc1,10,0,-7,19*,-1,26*,5,
CCOc1ccc(NC(=O)NNC(=O)c2ccc3ccccc3c2O)cc1,-4,-7,-86,21*,-48,24*,1,
O=C(NNC(=S)Nc1ccc(F)cc1)c1ccccc1OC(F)F,-4,-4,-4,21*,-2,26*,5,
Cc1ccc(NC(=S)c2ccc(N(C)C)cc2)cc1,-6,-3,-6,25*,-9,16,2,
SMILES,ARFGAP1 inh,ASAP1 GAP inh,PLCb3 inh,sPLA2-III inh,PLC-gamma1 inh,hGIII sPLA2 conf,BODIPY interf,others
CCOc1cc(C(c2c(C)[nH][nH]c2=O)c2c(C)[nH][nH]c2=O)cc([N+](=O)[O-])c1O,6,7,-4,10,7,.,.,
O=P(O)(O)CCP(=O)(c1ccccc1)c1ccccc1,-2,0,5,3,-1,.,.,
COc1ccc(/C(C)=N/NC(=O)c2cccc(S(=O)(=O)N3CCCC3)c2)c(O)c1,3,-8,-76,35*,-61,24*,-6,
NS(=O)(=O)c1ccc(F)c(C(=O)O)c1,11,1,-2,26*,8,4,-6,
COc1ccccc1Cn1c(=S)[nH]c2cc(C(=O)NCCCN3CCOCC3)ccc2c1=O,1,13,-25,20*,-14,12,-9,
COc1ccc(NC(=O)NNC(=O)c2cc3ccccc3cc2O)cc1,-11,6,-161,22*,-104,23*,2,
Cc1ccc(F)cc1C(=O)N(Cc1ccccn1)CC1CCCO1 (stereo not given),.,.,3,0,0,.,.,
COC(=O)CC#C[C@H](C)[C@@H](NS(=O)(=O)c1ccc([N+](=O)[O-])cc1)C(C)(C)C,4,10,4,1,2,.,.,
O=C(N/N=C/c1ccncc1)c1cc([N+](=O)[O-])cc([N+](=O)[O-])c1O,3,3,-2,20*,1,14,0,
O=C(CSc1nnc(-c2cccs2)o1)c1cccc([N+](=O)[O-])c1,.,.,-13,-42,-12,.,.,
Nc1ccc(C(=O)N/N=C\c2cc(N=Nc3cccc4ccccc34)ccc2O)cc1,1,-7,-7,34*,-5,38*,8.2*,
COc1ccc(Cn2cc(CN3[C@@H](Cc4ccccc4)COc4cc(Br)ccc4S3(=O)=O)nn2)cc1,.,.,-4,3,0,.,.,
CCOC(=O)NN1C(=O)c2ccccc2NC1c1ccc(N(C)C)cc1 (stereo not given),-2,-1,-289,-5,-271,.,.,
S=c1[nH]nc(Cc2ccc(Cl)cc2)o1,7,13,-4,22*,2,8,-6,
Cc1ccccc1C1CCC2(CC1)CCN(CC[C@@H](O)c1ccccc1)C2=O (stereo not given in full),.,.,4,-10,4,.,.,
COc1cc2c(cc1NC(=O)CSc1nnc(-c3ccccc3F)n1-c1ccc(C)cc1)oc1ccccc12,.,.,0,13,0,.,.,
CCOC(=O)[C@@]12CN(C(=O)OC(C)(C)C)CC=C1N(Cc1ccc(OC)cc1)C(=O)[C@H]2CC(=O)NCCCCc1ccccc1,.,.,3,-19,1,.,.,
C/C(=N\N=C1\NC(=O)CC(C(=O)O)S1)c1cccs1 (stereo not given),5,-8,2,6,4,.,.,
CC(/C=C1\SC(=S)N(CCC(=O)Nc2ccc(O)cc2)C1=O)=C\c1ccccc1,22,1,-6,19*,5,-3,4,
